One series has as its system hERG potassium channel. The settings on record: cited from earlier work.
The subject of a further series is CYP3A4. To be noted: cited from earlier work.
For series [1], the system named is beagle dogs. The series is described as follows: telemetry hemodynamic measurements in dogs. Format: in vivo, dog. To be noted: for adjusted mean diastolic pressure, lower vs control: 1 hour post-dose; for adjusted mean pulse pressure, lower than controls / adjusted mean systolic pressure, lower than controls: 3 hours post-dose; for adjusted mean systolic pressure, lower than controls: not significant. The method, boiled down:
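Telemetered male beagles (abdominal transmitter implanted at least 2 weeks before) given oral capsules at 0, 1, 10 or 30 mg/kg in a Latin square on days 1, 4, 8 and 11. Systolic, diastolic and mean arterial pressure, pulse pressure and heart rate recorded continuously from at least 90 min pre-dose to about 18 h post-dose. Analysed by repeated-measures ANCOVA with Dunnett or Dunnett–Hsu comparisons against control.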

The subject of another series is CYP enzyme. To be noted: cited from earlier work.
For another series, the system named is P-glycoprotein (P-gp). The settings on record: cited from earlier work.
For series [2] the following is noted: rats, 100 mg/kg; cited from earlier work.
For series [3], the system named is beagle dogs. As to the kind of experiment: telemetry ECG evaluation in dogs. Format: in vivo, dog. The method, boiled down: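 Male beagles with abdominal ECG/pressure/temperature transmitters implanted at least 2 weeks before. Oral capsule doses of 0, 1, 10 or 30 mg/kg in a Latin square with 2-day washouts. ECG recorded from at least 90 min pre-dose to about 18 h post-dose. QTc from a per-animal regression of 1-min QT versus RR means on the control day. Waveform review at 1, 2, 4, 8, 12 and 18 h. Repeated-measures ANCOVA with Dunnett tests.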

Series [4] concerns Sprague Dawley rats. The series is described as follows: locomotor activity assessments. In kind it is in vivo, rat. The settings on record: female rats; for basic movements: day 2, 4–6 minutes post-commencement of assessment, control 375, p ≤ 0.05. The method, boiled down:
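Female rats, 8 per group, dosed orally on days 1 and 2 at 0–1000 mg/kg/day. Tested pre-dose and on day 2: within 10 min after the functional battery, each rat was placed in a dark, sound-attenuated chamber. Photocell recording ran for 40 min, reported in 20 intervals of 2 min each. Read-outs: basic movement, horizontal and vertical ambulation, fine movement, rearing.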

The next series concerns humans. The settings on record: any dose up to the maximum of 300 mg; cited from earlier work.
Series [5] relates to Sprague Dawley rats. The series is described as follows: functional observational battery. Format: in vivo, rat. The settings on record: female rats, oral ≤ 1000 mg/kg/day, 0.5 hours post-dose on day 2. The method, boiled down:
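Eight female Sprague Dawley rats per group received oral gavage on days 1 and 2 at 0, 100, 300 or 1000 mg/kg/day (vehicle: 5% DMSO, 40% PEG 400, 55% saline; 10 mL/kg). Functional observational battery run once pre-dose and about 0.5 h post-dose on day 2, at the same time of day ±2 h. It covered sensory reactivity (approach response, righting reflex), grip strength, foot splay and body temperature.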

For a further series, the system named is rats. The settings on record: doses up to 30 mg/kg; cited from earlier work.
Series [6] concerns D2 receptor. The settings on record: humans, cited from earlier work.
In series [7] the test system is Sprague Dawley rats. The series is described as follows: pulmonary assessments. To be noted: male rats, any dose level (100–1000 mg/kg/day). In kind it is in vivo, rat. The gist of the method:
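Eight male Sprague Dawley rats per group. Acclimated 4 days, then placed in head-out plethysmography chambers three times on separate days. On day 1, a single oral gavage dose of 0, 100, 300 or 1000 mg/kg (DMSO/PEG 400/saline vehicle), then immediate chamber placement. Recorded at baseline, through 6 h and about 24 h post-dose. Analysed by repeated-measures ANCOVA with Dunnett–Hsu comparisons against control.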

The nature of series [8]: toxicokinetic analysis in rat plasma. In kind it is in vivo. To be noted: all dose groups. The gist of the method:
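Toxicokinetic cohort of 60 Sprague Dawley rats (30 male), separate from the pharmacology groups. A single oral dose was given on day 1 at 0, 100, 300 or 1000 mg/kg (maleate salt). Blood was drawn from the jugular vein of non-fasted rats on a serial schedule. Cmax, Tmax and AUC were derived from plasma concentration–time data.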

The subject of series [9] is D2 receptor. The settings on record: rats, prolactin release as pharmacodynamic biomarker; cited from earlier work.
Series [10] deals with beagle dogs. As to the kind of experiment: clinical observations, body weight and body temperature in dogs. In kind it is in vivo, dog. The gist of the method: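 Four male beagles, 17–18 months old, 9.9–12.8 kg. Oral gelatin capsules at 0 (Avicel:Explotab 10:1), 1, 10 or 30 mg/kg (maleate salt) on days 1, 4, 8 and 11, in a Latin square with ascending doses and 2-day washouts. Checked twice daily for mortality, abnormalities and distress, with daily cage-side observations. Body weight recorded pre-dose and the day before each dosing. Body temperature recorded by implanted telemetry.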

The conditions of series [11]: dogs, 50 mg/kg; cited from earlier work.
For series [12] the following is noted: beagle dogs; cited from earlier work.
Series [13] relates to Sprague Dawley rats. As to the kind of experiment: clinical observations and examinations in rats. Format: in vivo, rat. To be noted: rats treated with trazpiroben. The method, boiled down:
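Sprague Dawley rats, 11–12 weeks old, group-housed and acclimatised at least 1 week. Oral gavage at 0 (vehicle: 5% DMSO, 40% PEG 400, 55% saline), 100, 300 or 1000 mg/kg/day, 10 mL/kg, dose expressed as maleate salt. Checked twice daily for mortality, abnormalities and signs of pain or distress. Ophthalmic examination and body weight were recorded once pre-dose.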

Like-named read-outs stand apart in the source and are kept apart here.

Consider `O=c1[nH]c2ccccc2n1CCCN1CCC(n2c(=O)[nH]c3cc(Cl)ccc32)CC1` [domperidone, reference compound], for which, in the series on hERG potassium channel (read-out: IC50, hERG potassium channel), the IC50 was 57 nM. In addition, in the series with CYP3A4, the metabolizing enzyme result is given as “primarily metabolized via the cytochrome P450 (CYP) 3A4 enzyme”.
`O=C(O)c1cccc(CN2CN(C3CCCCC3)C3(CCN(CCCC(=O)c4ccccc4)CC3)C2=O)c1` [Trazpiroben]: the “adjusted mean diastolic pressure, higher vs control” value with beagle dogs [1] (1 mg/kg, 4 hours post-dose, p ≤ 0.05) stood at 6%; with beagle dogs [1] (10 mg/kg, 4 hours post-dose, p ≤ 0.05) it was 8%; in the series with beagle dogs [1] (10 mg/kg, 5 hours post-dose, p ≤ 0.01), 6%; in the series on beagle dogs [1] (30 mg/kg, 4 hours post-dose, p ≤ 0.05), 5%; in the series on beagle dogs [1] (30 mg/kg, 5 hours post-dose, p ≤ 0.01) it was 6%. Moreover, the “adjusted mean diastolic pressure, lower vs control” value is on record as 5% with beagle dogs [1] (10 mg/kg, p ≤ 0.05) and 8% with beagle dogs [1] (30 mg/kg, p ≤ 0.01). For the same molecule, the “adjusted mean pulse pressure, lower than controls” value worked out at 15% in the series with beagle dogs [1] (10 mg/kg) and 23% in the series with beagle dogs [1] (30 mg/kg). The figures for the “adjusted mean systolic pressure, lower than controls” value with beagle dogs [1] (10 mg/kg) and with beagle dogs [1] (30 mg/kg) were 6% and 9%, respectively. Moreover, the “heart rate, higher than control” value in the series on beagle dogs [1] (30 mg/kg, 3 hours post-dose (greatest effect), first light cycle) turned out to be 28%. Besides, the “changes in diastolic pressure, different from control” value in the series with beagle dogs [1] (all changes, all doses) is on record as at most 8%. Also, in the series with CYP enzyme, the “potential for CYP enzyme induction or inhibition” value is on record as “limited potential for CYP enzyme induction or inhibition”. For the same molecule, the “substrate for the efflux transporter P-glycoprotein (P-gp)” value with P-glycoprotein (P-gp) is “substrate”. Also, the “difference in affinity, hERG versus intended D2/D3 receptor targets” value in the series with hERG potassium channel is given as 10,000 fold. Besides, the brain penetration entry in series [2] and in [11] was “minimal brain penetration” in each case. In addition, in the series on beagle dogs [3] (dogs, 30 mg/kg, 3 hours after administration (maximal effect)), the “adjusted PR interval mean, lower than control” value came out at 12%. Also, in the series with beagle dogs [3] (dogs, 30 mg/kg, 3 hours after administration, control 102 msec), the “adjusted PR interval mean” value was 90 ms. In the series with beagle dogs [3] (dogs, 1, 10, 30 mg/kg), the “effects on QRS duration or QT interval corrected for heart rate (QTc)” value is given as “no trazpiroben-related effects”. In the series with beagle dogs [3] (dogs, first light cycle, 30 mg/kg, not significant at any dose), the “QT interval, lower than control” value is reported as at most 6%. The “abnormal ECG waveforms or arrhythmias” value in the series with beagle dogs [3] (male beagle dogs, oral 1, 10, 30 mg/kg) is listed as “No abnormal ECG waveforms or arrhythmias were recorded”. For the same molecule, the basic movements in the series with Sprague Dawley rats [4] (300 mg/kg/day) is recorded as 199 basic movements in 2 minutes; in the series with Sprague Dawley rats [4] (1000 mg/kg/day), 171 basic movements in 2 minutes. Besides, the “counts of horizontal and vertical ambulation” value with Sprague Dawley rats [4] (≥ 300 mg/kg/day, 2–6 minutes post-dose) was “significantly decreased”. For the same molecule, the CNS effects entry with humans is “no CNS effects noted”. Besides, in the series on Sprague Dawley rats [5], the “effects on FOB assessment results” value is reported as “No effects were observed”. The “effects in rotarod testing (motor coordination)” value in the series with rats was “no trazpiroben-related effects were observed”. Moreover, the “dose at which maximal D2 receptor engagement occurs” value in the series on D2 receptor [6] (first-in-human Phase I trial) is reported as 10 mg; with D2 receptor [9], 1 mg/kg. In addition, the “average Cmax in plasma at maximal D2 receptor engagement” value in the series with D2 receptor [6] (inferred using prolactin release) is ~ 11 ng/mL. For the same molecule, the CYP3A4 substrate classification entry with CYP3A4 (Phase I drug–drug interaction study in healthy volunteers, ref NCT03161405) is given as “non-sensitive CYP3A4 substrate”. Besides, in the series on Sprague Dawley rats [7], the “effect on respiration rate or minute volume” value is listed as “No biologically relevant effect”. In addition, the “observed Cmax for each group of rats receiving trazpiroben” value in [8] is reported as at least 1450 ng/mL. In the series on beagle dogs [10] (doses ≤ 30 mg/kg), the “effects on body weight or temperature” value was “not associated with effects on body weight or temperature”. In addition, in the series on beagle dogs [10] (to study termination on day 12), the survival result is recorded as “all dogs survived”. The “median Tmax” value in [12] is reported as “approximately 1 hour post-dose”. Further, the “clinical observations, ophthalmic and body weight parameters” value with Sprague Dawley rats [13] is given as “No unexpected clinical observations or changes”. Further, the mortality entry in the series with Sprague Dawley rats [13] was “no trazpiroben-related mortality”.

What is called IC50 is the concentration that inhibits the measured activity by half.
